The test system of data set [1] is H9c2 cardiac myoblasts. Briefly: Intracellular sulfane sulfur detection using the SSP4 probe. Format: cell-based, rat. The procedure, abridged: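 H9c2 cells loaded with SSP4 (20 μM) plus CTAB (500 μM) for 20 min, then washed with serum-free medium. Test compound added at 0–200 μM. Plate-reader fluorescence (ex 482 nm, em 515 nm) read at set times over 3 h and normalised to the 0 μM value at each time. Mean ± SEM, n = 3 per group, three independent experiments.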

The subject of data set [2] is H9c2 cardiac myoblasts. Briefly: Protection from H2O2-mediated oxidative stress, CCK-8 viability assay. Format: cell-based, rat.
A short description of data set [3]: Kinetics of RSSH release. Format: physicochemical. As to conditions: for half-life at 100 µM: phosphate buffered saline with MMTS (1 mM) as RSSH trap, pH 7.4; for phenol byproduct 4a–f yield: precursor 100 μM, MMTS 1 mM, pH 7.4 PBS containing DTPA, HPLC. The procedure, abridged: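 Test compound (100 μM) incubated at 37 °C with MMTS (1 mM) as RSSH trap in PBS (pH 7.4, 100 mM) containing DTPA (100 μM). Timed aliquots quenched with 0.1% formic acid and analysed by HPLC: precursor at 240 nm, phenol at 275 nm. First-order rate constants from single-exponential fits; average of three experiments.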

A short description of data set [4]: Decomposition of precursors in the presence of thiol. In kind it is physicochemical.
In data set [5] the test system is H9c2 cardiac myoblasts. Briefly: Protection from H2O2-mediated oxidative stress, Sytox green viability assay. Format: cell-based, rat. The note with it: pretreatment 4 and 8 h, then H2O2 200 μM.
Data set [6] is described as follows: COS release in the presence of thiols by membrane inlet mass-spectrometry. In kind it is physicochemical. As to conditions: 50 μM precursor, NAC 0.25 mM, PBS pH 7.4, 37 °C.
The mark [7] stands for this setting: 10 equiv. MMTS, PBS pH 7.4, 100 mM, 37 °C.

From paper PMC8208316 (Chemical Science, 2021) come the findings set out here.

Several values for one entry are separate records, joined by “and”; a condition that tells them apart may be missing. Equal entries are not always repeated.

The half-life is how long it takes for the measured level to halve. Read a low half-life as fast loss.

For the compound `COC(=O)C(NC(C)=O)C(C)(C)SSC(=O)Oc1ccccc1` (stereo not drawn) [1a], the “SSP4 fluorescence signal (intracellular sulfane sulfur)” value in data set [1] (50 μM) was “did not observe a significant increase”. In addition, the “SSP4 fluorescence intensity (intracellular sulfane sulfur)” value in data set [1] (100 and 200 μM, over 3 h) was “dose-dependent increases in fluorescence intensity”. Besides, the “protection against H2O2-mediated toxicity (cell viability, CCK-8)” value (shortened to “protection … (cell viability, CCK-8)”) in data set [2] (pretreatment 5 μM for 8 h, then H2O2 200 μM) is given as “shows protection”. The “protection … (cell viability, CCK-8)” value in data set [2] (pretreatment 4 h (0–50 μM), then H2O2 200 μM 2 h) is recorded as “dose-dependent decrease of H2O2-induced toxicity”. Further, in data set [3] (setting [7]), the “k, disappearance of precursor (first-order)” value stood at 0.00539 min⁻¹ and the “k, formation of phenol (first-order)” value was found to be 0.00533 min⁻¹. Moreover, the half-life at 100 µM in data set [3] was determined as 2.15 ± 0.0333 h. For the same compound, the “phenol byproduct 4a–f yield” value in data set [3] (37 °C) is 92% and 92 ± 2%. For the same compound, in data set [4] (5 equiv. N-acetylcysteine methyl ester), the “formation of byproduct 9a (indication of RSSH yield)” value is on record as 53%. For the same compound, the “protection against H2O2-mediated toxicity (Sytox)” value in data set [5] is “consistently shows protective effects”. Also, in data set [6], the “COS production with respect to precursor 13” value is given as “approximately 20%”.

`COC(=O)C(NC(C)=O)C(C)(C)SSC(=O)Oc1ccc(C)cc1` (stereo not drawn) [1b] showed a half-life at 100 µM in data set [3] of 2.28 ± 0.0667 h. In data set [3] (37 °C), the “phenol byproduct 4a–f yield” value is reported as 93 ± 4%.

The compound `COC(=O)C(NC(C)=O)C(C)(C)SSC(=O)Oc1ccc(OC)cc1` (stereo not drawn) [1c] had a half-life at 100 µM in data set [3] of 2.45 ± 0.0333 h. Further, the “phenol byproduct 4a–f yield” value in data set [3] (37 °C) stood at 92 ± 1%.

Turning to `COC(=O)C(NC(C)=O)C(C)(C)SSC(=O)Oc1ccc(F)cc1` (stereo not drawn) [1d], the half-life at 100 µM in data set [3] was found to be 1.6 ± 0.05 h. Further, the “phenol byproduct 4a–f yield” value in data set [3] (37 °C) is reported as 96 ± 6%.

`COC(=O)C(NC(C)=O)C(C)(C)SSC(=O)Oc1ccc(C#N)cc1` (stereo not drawn) [1f] returned a half-life at 100 µM in data set [3] of 0.467 ± 0.0167 h. Also, the “phenol byproduct 4a–f yield” value in data set [3] (37 °C) worked out at 97 ± 2%.

For the compound `COC(=O)C(CSSSCC(NC(C)=O)C(=O)OC)NC(C)=O` [N-Ac-OMe-Cys-(S)3, N-acetyl O-methyl cysteine trisulfide, reference compound], the “SSP4 fluorescence signal in H9c2 cells compared with 1a” value in data set [1] is recorded as “higher fluorescence signal”.

In turn, `COC(=O)C(NC(C)=O)C(C)(C)SSC(=O)OCc1ccccc1` (stereo not drawn) [compound 8] showed a half-life at 100 µM in data set [3] of 37.2 ± 1.57 h. Also, the “decomposition rate in the presence of thiol with respect to 1a” value in data set [4] (in the presence of thiol) was “about six times slower”. Moreover, in data set [6], the “COS generation in the presence of NAC (comparison)” value is recorded as “slower COS generation”.

For `Oc1ccccc1` [phenol, reference compound], the “protection … (cell viability, CCK-8)” value in data set [2] (50 μM for 4 and 8 h, then H2O2 200 μM 2 h) is reported as “no protective effect”.
